Assay results reported in ChEMBL document CHEMBL2202985, “Novel series of 3-amino-N-(4-aryl-1,1-dioxothian-4-yl)butanamides as potent and selective dipeptidyl peptidase IV inhibitors” (Bioorg Med Chem Lett, 2012).
The source made the active and inactive calls. No cut-off for these calls is given here.

What was measured:
Mus musculus [1] = species: Mus musculus; assay: Metabolic stability in mouse; type: ADME, organism-based; conditions: in vivo
Homo sapiens = species: Homo sapiens; assay: Metabolic stability in human; type: ADME, organism-based; conditions: in vivo
Mus musculus [2] = assay: Inhibition of DPP4 in mouse plasma at 30 to 100 mg/kg, po; type: functional, organism-based
Mus musculus [3] = assay: Inhibition of DPP4 in po dosed mouse plasma; type: functional, organism-based
Mus musculus [4] = assay: Antidiabetic activity in po dosed ICR mouse assessed as blood glucose excursion after 20 to 120 mins by oral glucose tolerance test; type: functional, organism-based
How it was run: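 ICR mice dosed orally with distilled water vehicle or compound at 1, 3 or 10 mg/kg (10 mL/kg). Tail-nick blood glucose read by glucometer 30 min after dosing, then oral glucose challenge 2 g/kg (10 mL/kg). Blood glucose measured from tail bleeds at 20, 40, 60 and 120 min after glucose.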

| Stability (Mus musculus [1]) | Stability (Homo sapiens) | SMILES | inhibition (Mus musculus [2]) | inhibition (Mus musculus [3]) | Activity (Mus musculus [4]) |
| --- | --- | --- | --- | --- | --- |
| Stable | Stable | N[C@@H](CC(=O)NC1(c2cccc(-n3ccnc3)c2)CCS(=O)(=O)CC1)Cc1cc(F)c(F)cc1F | inactive | – | – |
| Stable | Stable | N[C@@H](CC(=O)NC1(c2cccc(-c3cncs3)c2)CCS(=O)(=O)CC1)Cc1cc(F)c(F)cc1F | inactive | – | – |
| Stable | Stable | N[C@@H](CC(=O)NC1(c2nc(-c3ccccc3)cs2)CCS(=O)(=O)CC1)Cc1cc(F)c(F)cc1F | – | Dose-dependent effect | Dose-dependent effect |
